Measurements as given in ChEMBL document CHEMBL4406919, “Structure-Based Design of Selective, Covalent G Protein-Coupled Receptor Kinase 5 Inhibitors” (ACS Med Chem Lett, 2019).

Assays:
[1] = Inhibition of bovine GRK6 using tubulin as substrate measured after 4 hrs by [gamma-32P]-ATP assay; set-up: species or system Bos taurus
Method in brief: (§1)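 Radiometric kinase assay using tubulin as phosphoacceptor and [γ-32P]ATP. Inhibitor was preincubated with the kinase for the stated time (here 4 h) before the reaction. IC50 came from dose–response curves. Most runs were three independent experiments in duplicate; some GRK5/GRK6 4 h runs were done twice in duplicate.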

Rhodopsin kinase GRK1 [2] = target: T1, Rhodopsin kinase GRK1 (Bos taurus, UniProt P28327); test: Inhibition of bovine GRK1 using tubulin as substrate measured after 4 hrs by [gamma-32P]-ATP assay; method in brief: as §1
T1 sequence (P28327 whole entry): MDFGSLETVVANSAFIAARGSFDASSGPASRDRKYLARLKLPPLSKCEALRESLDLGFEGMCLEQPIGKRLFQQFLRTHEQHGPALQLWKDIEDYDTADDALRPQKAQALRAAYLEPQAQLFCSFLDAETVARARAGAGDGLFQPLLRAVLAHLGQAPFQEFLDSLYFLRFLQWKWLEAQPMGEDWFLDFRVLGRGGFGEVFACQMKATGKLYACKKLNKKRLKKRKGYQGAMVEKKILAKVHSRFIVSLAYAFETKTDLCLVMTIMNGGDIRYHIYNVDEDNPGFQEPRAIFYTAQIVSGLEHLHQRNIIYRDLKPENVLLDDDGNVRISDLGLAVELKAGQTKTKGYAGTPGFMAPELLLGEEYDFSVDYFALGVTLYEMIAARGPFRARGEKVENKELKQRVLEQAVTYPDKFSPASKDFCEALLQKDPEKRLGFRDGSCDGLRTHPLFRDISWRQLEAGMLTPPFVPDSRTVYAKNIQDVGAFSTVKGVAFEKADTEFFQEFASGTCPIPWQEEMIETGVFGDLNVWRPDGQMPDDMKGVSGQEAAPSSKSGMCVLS

[3] = target: T2, Beta-adrenergic receptor kinase 1 (Bos taurus, UniProt P21146); test: Inhibition of bovine GRK2 using tubulin as substrate measured after 4 hrs by [gamma-32P]-ATP assay; method in brief: as §1
T2 sequence (P21146 whole entry): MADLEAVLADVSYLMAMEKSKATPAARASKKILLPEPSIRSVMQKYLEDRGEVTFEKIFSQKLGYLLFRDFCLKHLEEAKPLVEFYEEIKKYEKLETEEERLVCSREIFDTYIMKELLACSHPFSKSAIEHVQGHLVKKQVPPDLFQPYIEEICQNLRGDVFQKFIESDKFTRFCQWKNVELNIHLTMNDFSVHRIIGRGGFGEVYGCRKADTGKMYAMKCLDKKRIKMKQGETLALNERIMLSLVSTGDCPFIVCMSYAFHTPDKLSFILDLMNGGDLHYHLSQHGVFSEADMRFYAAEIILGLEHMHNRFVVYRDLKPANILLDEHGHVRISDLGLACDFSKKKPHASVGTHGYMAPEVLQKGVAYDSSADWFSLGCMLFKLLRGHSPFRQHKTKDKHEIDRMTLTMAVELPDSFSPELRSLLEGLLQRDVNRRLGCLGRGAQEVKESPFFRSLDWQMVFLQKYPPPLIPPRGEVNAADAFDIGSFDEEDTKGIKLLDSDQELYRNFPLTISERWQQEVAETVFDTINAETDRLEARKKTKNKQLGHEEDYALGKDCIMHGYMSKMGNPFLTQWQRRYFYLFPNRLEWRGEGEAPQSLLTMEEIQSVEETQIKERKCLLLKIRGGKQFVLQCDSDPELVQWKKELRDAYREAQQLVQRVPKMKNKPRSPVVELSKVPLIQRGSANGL

[4] = target: T3, G protein-coupled receptor kinase 5 (Homo sapiens, UniProt P34947); test: Inhibition of human GRK5 using tubulin as substrate measured after 4 hrs by [gamma-32P]-ATP assay
[5] = Selectivity index, ratio of IC50 for bovine GRK2 to IC50 for human GRK5
Method in brief: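 Selectivity is the GRK2 IC50 divided by the GRK5 IC50. Both values come from the tubulin/[γ-32P]ATP radiometric assay. The GRK5 value used is from the longest inhibitor preincubation tested.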

Rhodopsin kinase GRK1 [6] = target: T1, Rhodopsin kinase GRK1; test: Displacement of BODIPY TR-ADP from bovine GRK1 (1 to 535 residues) preincubated for 10 mins followed by compound addition and measured after 10 to 15 mins by fluorescence polarization displacement assay
[7] = target: T3, G protein-coupled receptor kinase 5; test: Displacement of BODIPY TR-ADP from GRK5 (unknown origin) preincubated for 10 mins followed by compound addition and measured after 10 to 15 mins by fluorescence polarization displacement assay
[8] = target: G protein-coupled receptor kinase 5 (Bos taurus, UniProt P43249, C474S); test: Inhibition of bovine GRK5 C474S mutant using tubulin as substrate measured after 4 hrs by [gamma-32P]-ATP assay
Sequence of G protein-coupled receptor kinase 5 (Bos taurus, UniProt P43249, C474S) (P43249 whole entry C474S): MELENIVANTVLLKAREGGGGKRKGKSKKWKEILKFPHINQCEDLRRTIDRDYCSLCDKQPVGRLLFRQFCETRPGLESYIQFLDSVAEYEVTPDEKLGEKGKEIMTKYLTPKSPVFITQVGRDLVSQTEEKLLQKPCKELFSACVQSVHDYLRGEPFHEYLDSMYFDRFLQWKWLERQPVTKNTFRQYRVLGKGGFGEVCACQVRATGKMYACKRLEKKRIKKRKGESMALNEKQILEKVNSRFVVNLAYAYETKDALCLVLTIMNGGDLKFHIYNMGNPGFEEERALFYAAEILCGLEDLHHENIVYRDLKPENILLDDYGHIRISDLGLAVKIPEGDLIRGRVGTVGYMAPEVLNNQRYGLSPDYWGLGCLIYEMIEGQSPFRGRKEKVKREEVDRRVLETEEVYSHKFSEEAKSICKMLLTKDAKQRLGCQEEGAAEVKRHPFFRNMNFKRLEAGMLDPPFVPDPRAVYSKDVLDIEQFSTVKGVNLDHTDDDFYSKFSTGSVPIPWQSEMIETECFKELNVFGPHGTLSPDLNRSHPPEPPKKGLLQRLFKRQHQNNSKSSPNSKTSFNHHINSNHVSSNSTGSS

T3 sequence (P34947 whole entry): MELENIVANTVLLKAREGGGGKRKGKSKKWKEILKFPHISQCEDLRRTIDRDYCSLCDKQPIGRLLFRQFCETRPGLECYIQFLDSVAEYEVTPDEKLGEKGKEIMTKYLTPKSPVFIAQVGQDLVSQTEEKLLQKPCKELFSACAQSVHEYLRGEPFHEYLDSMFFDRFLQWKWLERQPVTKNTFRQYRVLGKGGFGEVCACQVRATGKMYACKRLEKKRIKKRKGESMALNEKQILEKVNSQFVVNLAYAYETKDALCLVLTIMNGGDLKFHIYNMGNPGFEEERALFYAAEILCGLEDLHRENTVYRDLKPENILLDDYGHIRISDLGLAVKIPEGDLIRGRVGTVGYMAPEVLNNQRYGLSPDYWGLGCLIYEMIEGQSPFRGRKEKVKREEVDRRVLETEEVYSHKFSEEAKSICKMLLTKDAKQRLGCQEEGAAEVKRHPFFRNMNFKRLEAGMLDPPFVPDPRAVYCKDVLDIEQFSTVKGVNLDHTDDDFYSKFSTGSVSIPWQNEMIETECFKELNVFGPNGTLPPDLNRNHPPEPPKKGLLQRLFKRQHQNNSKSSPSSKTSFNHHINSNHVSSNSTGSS

Row | IC50 [1] [µM] | IC50 [3] [µM] | SMILES | also measured
1 | 0.41 |  | C=CC(=O)Nc1ccc(Nc2nc(Nc3ccccc3C(N)=O)c3cc[nH]c3n2)c(OC)c1 | 
2 |  | 2.7 | COc1ccc(NC(=O)/C=C/CN(C)C)cc1Nc1nc(Nc2ccccc2C(N)=O)c2cc[nH]c2n1 | IC50 (Rhodopsin kinase GRK1 [2]): 2.1 µM
3 |  | 0.68 | COc1cc(NC(=O)/C=C/CN(C)C)ccc1Nc1nc(Nc2ccccc2C(N)=O)c2cc[nH]c2n1 | IC50 (Rhodopsin kinase GRK1 [2]): 0.76 µM
4 | > 100 | > 100 | CC#CC(=O)NCc1ccc(OC)c(Nc2nc(Nc3ccccc3C(=O)NC)c3cc[nH]c3n2)c1 | IC50 [4]: > 100 µM
5 | > 100 | > 100 | CC#CC(=O)NCc1ccc(Nc2nc(Nc3ccccc3C(=O)NC)c3cc[nH]c3n2)c(OC)c1 | 
6 | 2.5 | > 100 | C=CS(=O)(=O)NCc1ccc(OC)c(Nc2nc(Nc3ccccc3C(=O)NC)c3cc[nH]c3n2)c1 | IC50 [4]: 7.1 µM; Ratio IC50 [5]: > 14
7 |  |  | COc1cc2c(cc1Nc1nc(Nc3ccsc3C(N)=O)c3cc[nH]c3n1)N(C(=O)CN(C)C)CCC2(C)C [GSK-2163632A] | IC50 (Rhodopsin kinase GRK1 [6]): 0.13 µM; IC50 [7]: 3.2 µM
8 | 7.7 | > 100 | C=CS(=O)(=O)NCc1ccc(Nc2nc(Nc3ccccc3C(=O)NC)c3cc[nH]c3n2)c(OC)c1 | 
9 | 18 | 3.2 | C=CC(=O)NCc1ccc(OC)c(Nc2nc(Nc3ccccc3C(=O)NC)c3cc[nH]c3n2)c1 | 
10 | > 100 | > 100 | CCC(=O)NCc1ccc(Nc2nc(Nc3ccccc3C(=O)NC)c3cc[nH]c3n2)c(OC)c1 | IC50 [4]: > 100 µM; IC50 [8]: 100 µM
11 | 2.6 | 2.1 | CNC(=O)c1ccccc1Nc1nc(Nc2cc(CNC(=O)/C=C/CN(C)C)ccc2OC)nc2[nH]ccc12 | IC50 [4]: 4.8 µM; Ratio IC50 [5]: 0.4
12 | > 100 | > 100 | C=CC(=O)NCc1ccc(Nc2nc(Nc3ccccc3C(=O)NC)c3cc[nH]c3n2)c(OC)c1 | 
13 | > 100 | 2.9 | CCC(=O)NCc1ccc(OC)c(Nc2nc(Nc3ccccc3C(=O)NC)c3cc[nH]c3n2)c1 | IC50 [4]: > 100 µM; Ratio IC50 [5]: < 0.01
14 | > 100 | > 100 | CNC(=O)c1ccccc1Nc1nc(Nc2ccc(CNC(=O)/C=C/CN(C)C)cc2OC)nc2[nH]ccc12 | 
15 |  |  | CCCN1CCC(Oc2cc(Nc3nc(Nc4cccc(F)c4C(N)=O)c4cc[nH]c4n3)c(OC)cc2Cl)CC1 [GSK-1713088A] | IC50 [7]: 3.2 µM
16 |  |  | CCCN1CCC(c2ccc(Nc3nc(Nc4cc(F)ccc4C(N)=O)c4cc[nH]c4n3)c(OC)c2)CC1 [GSK-1326255A] | IC50 (Rhodopsin kinase GRK1 [6]): > 100 µM; IC50 [7]: 2.5 µM
17 | > 100 |  | CCC(=O)Nc1ccc(OC)c(Nc2nc(Nc3ccccc3C(N)=O)c3cc[nH]c3n2)c1 | 
